Experimental findings from BindingDB's records for doi:10.1021/jm970020k (Eli Lilly, 1997) are described below.

Assay [1] has as its target Integrin alpha-IIb/beta-3 (Homo sapiens, UniProt P08514+P05106). Briefly: Inhibition of the platelet GPIIb-IIIa receptor measured as ability to attenuate ADP-induced (fibrinogen-mediated) platelet aggregation in human platelet-rich plasma (PRP). An outline of the steps: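 Functional GPIIb-IIIa assay in human platelet-rich plasma. Aggregation was induced with ADP and depends on fibrinogen.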

Assay [2] can be described thus: Inhibition ADP-induced (fibrinogen-mediated) platelet aggregation in human platelet-rich plasma (PRP).

SMILES strings stand for the structures.

Chain of Integrin alpha-IIb/beta-3 (P05106 27-788 limits assumed): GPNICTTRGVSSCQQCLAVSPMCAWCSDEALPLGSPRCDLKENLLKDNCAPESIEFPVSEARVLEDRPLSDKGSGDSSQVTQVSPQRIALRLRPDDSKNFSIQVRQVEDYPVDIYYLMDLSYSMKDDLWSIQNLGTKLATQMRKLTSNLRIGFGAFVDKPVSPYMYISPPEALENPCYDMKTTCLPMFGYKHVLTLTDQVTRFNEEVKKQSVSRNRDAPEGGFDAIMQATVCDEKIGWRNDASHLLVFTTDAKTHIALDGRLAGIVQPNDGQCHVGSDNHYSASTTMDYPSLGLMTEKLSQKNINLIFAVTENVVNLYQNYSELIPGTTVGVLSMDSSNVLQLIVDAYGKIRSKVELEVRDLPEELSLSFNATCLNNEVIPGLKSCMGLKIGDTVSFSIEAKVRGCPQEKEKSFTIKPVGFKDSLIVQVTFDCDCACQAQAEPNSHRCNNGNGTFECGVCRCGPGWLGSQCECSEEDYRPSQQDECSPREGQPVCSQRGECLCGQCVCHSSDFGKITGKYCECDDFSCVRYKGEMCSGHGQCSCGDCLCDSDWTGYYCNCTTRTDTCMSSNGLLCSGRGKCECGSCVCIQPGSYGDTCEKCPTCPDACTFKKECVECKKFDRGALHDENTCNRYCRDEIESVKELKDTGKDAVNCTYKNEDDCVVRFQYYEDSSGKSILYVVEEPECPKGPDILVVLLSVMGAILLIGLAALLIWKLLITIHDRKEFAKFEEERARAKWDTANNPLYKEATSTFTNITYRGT
Chain of Integrin alpha-IIb/beta-3 (P08514 32-887 limits assumed): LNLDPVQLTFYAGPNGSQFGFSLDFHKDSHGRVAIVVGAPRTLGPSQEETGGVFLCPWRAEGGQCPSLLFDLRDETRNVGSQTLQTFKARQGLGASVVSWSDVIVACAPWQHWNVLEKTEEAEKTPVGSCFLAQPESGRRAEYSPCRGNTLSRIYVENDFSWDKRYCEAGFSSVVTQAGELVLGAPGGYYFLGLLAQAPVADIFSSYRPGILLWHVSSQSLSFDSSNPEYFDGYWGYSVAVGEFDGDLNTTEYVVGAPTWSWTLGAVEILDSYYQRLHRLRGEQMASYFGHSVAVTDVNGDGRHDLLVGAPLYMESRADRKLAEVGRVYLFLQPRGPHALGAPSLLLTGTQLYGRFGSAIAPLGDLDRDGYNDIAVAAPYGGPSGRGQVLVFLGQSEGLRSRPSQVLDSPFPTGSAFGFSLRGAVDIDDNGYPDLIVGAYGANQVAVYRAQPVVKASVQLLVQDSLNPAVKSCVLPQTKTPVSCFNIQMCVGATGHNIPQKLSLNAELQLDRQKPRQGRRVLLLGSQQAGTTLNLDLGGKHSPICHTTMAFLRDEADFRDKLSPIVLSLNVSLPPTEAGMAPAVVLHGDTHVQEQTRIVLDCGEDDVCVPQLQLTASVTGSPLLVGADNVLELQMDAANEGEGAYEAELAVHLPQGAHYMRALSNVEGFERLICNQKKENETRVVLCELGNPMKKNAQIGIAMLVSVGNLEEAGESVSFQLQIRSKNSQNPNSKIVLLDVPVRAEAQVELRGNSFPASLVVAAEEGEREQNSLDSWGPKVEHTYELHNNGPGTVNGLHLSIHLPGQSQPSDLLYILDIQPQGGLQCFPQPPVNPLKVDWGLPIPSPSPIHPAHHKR
Chain of Integrin alpha-IIb/beta-3 (P08514 891-1039 limits assumed): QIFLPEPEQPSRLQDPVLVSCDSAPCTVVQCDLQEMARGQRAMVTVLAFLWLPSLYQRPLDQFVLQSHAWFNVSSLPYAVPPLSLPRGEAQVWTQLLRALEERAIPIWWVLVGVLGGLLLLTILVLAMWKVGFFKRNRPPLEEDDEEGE

`N=C(N)c1ccc2[nH]c(C(=O)NCc3ccc(CCC(=O)O)cc3)cc2c1` [3-(4-{[(5-Carbamimidoyl-1H-indole-2-carbonyl)-amino]-methyl}-phenyl)-propionic acid] returned an IC50 in assay [1] of 39 µM. Still for that read-out and setting: under `CCCCC(CCCCNC(=O)c1cc2cc(C(=N)N)ccc2[nH]1)CC(=O)O` (stereo unspecified) [3-Butyl-7-[(5-carbamimidoyl-1H-indole-2-carbonyl)-amino]-heptanoic acid] stands 25.3 µM; under `N=C(N)c1ccc2[nH]c(C(=O)NCCC(=O)NCCC(=O)O)cc2c1` [3-{3-[(5-Carbamimidoyl-1H-indole-2-carbonyl)-amino]-propionylamino}-propionic acid], 3.6 µM.

Regarding `CCCCCCC(CCCCNC(=O)c1cc2cc(C(=N)N)ccc2[nH]1)CC(=O)O` (stereo unspecified) [3-{4-[(5-Carbamimidoyl-1H-indole-2-carbonyl)-amino]-butyl}-nonanoic acid], the half-inhibitory concentration (IC50) in assay [1] worked out at 59 µM. With `N=C(N)c1ccc2[nH]c(C(=O)NCC(=O)NCCCC(=O)O)cc2c1` [4-{2-[(5-Carbamimidoyl-1H-indole-2-carbonyl)-amino]-acetylamino}-butyric acid], the IC50 in assay [1] came to 50 µM.

Consider `N=C(N)c1ccc2[nH]c(C(=O)NCCCCCC(=O)O)cc2c1` [6-[(5-Carbamimidoyl-1H-indole-2-carbonyl)-amino]-hexanoic acid], for which the half-maximal inhibitory concentration (IC50) in assay [1] is > 100 µM.

Compound `N=C(N)c1ccc2oc(C(=O)NCCCCCC(=O)O)cc2c1` [6-[(5-Carbamimidoyl-benzofuran-2-carbonyl)-amino]-hexanoic acid] yielded an IC50 in assay [1] of 16 µM. In other words, the double-digit micromolar range.

In the case of `N=C(N)c1cccc(NCC(=O)NCCCCCCC(=O)O)c1` [7-[2-(3-Carbamimidoyl-phenylamino)-acetylamino]-heptanoic acid], the IC50 in assay [1] is > 100 µM.

In the case of `N=C(N)c1ccc(OCC(=O)NCCCCCCC(=O)O)cc1` [7-[2-(4-Carbamimidoyl-phenoxy)-acetylamino]-heptanoic acid], the IC50 in assay [1] came out at 2.6 µM. For the compound `N=C(N)c1ccc(NCC(=O)NCCCCCCC(=O)O)cc1` [7-[2-(4-Carbamimidoyl-phenylamino)-acetylamino]-heptanoic acid], the IC50 in assay [1] came out at 67 µM. In turn, `N=C(N)c1ccc2c(c1)cc(C(=O)NCCCCCCC(=O)O)n2Cc1ccccc1` [7-[(1-Benzyl-5-carbamimidoyl-1H-indole-2-carbonyl)-amino]-heptanoic acid] displayed an IC50 in assay [2] of 21 µM. `Cn1c(C(=O)NCCCCCCC(=O)O)cc2cc(C(=N)N)ccc21` [7-[(5-Carbamimidoyl-1-methyl-1H-indole-2-carbonyl)-amino]-heptanoic acid] showed an IC50 in assay [1] of 7.5 µM. Same read-out and setting: under `CCC(CCCCCNC(=O)c1cc2cc(C(=N)N)ccc2[nH]1)C(=O)O` (stereo unspecified) [7-[(5-Carbamimidoyl-1H-indole-2-carbonyl)-amino]-2-ethyl-heptanoic acid] stands > 100 µM.

`CC(CCCCCNC(=O)c1cc2cc(C(=N)N)ccc2[nH]1)C(=O)O` (stereo unspecified) [7-[(5-Carbamimidoyl-1H-indole-2-carbonyl)-amino]-2-methyl-heptanoic acid] displayed an IC50 in assay [1] of 43.7 µM. Same read-out and setting: next, `CCC(CCCCNC(=O)c1cc2cc(C(=N)N)ccc2[nH]1)CC(=O)O` (stereo unspecified) [7-[(5-Carbamimidoyl-1H-indole-2-carbonyl)-amino]-3-ethyl-heptanoic acid]: 5.2 µM; `CC(CCCCNC(=O)c1cc2cc(C(=N)N)ccc2[nH]1)CC(=O)O` (stereo unspecified) [7-[(5-Carbamimidoyl-1H-indole-2-carbonyl)-amino]-3-methyl-heptanoic acid]: 2.8 µM. The same measure, in the same setting: under `N=C(N)c1ccc2[nH]c(C(=O)NCCCCC(CC(=O)O)c3ccccc3)cc2c1` (stereo unspecified) [7-[(5-Carbamimidoyl-1H-indole-2-carbonyl)-amino]-3-phenyl-heptanoic acid] stands 4.9 µM; under `N=C(N)c1ccc2[nH]c(C(=O)NCCCCCCC(=O)O)cc2c1` [7-[(5-Carbamimidoyl-1H-indole-2-carbonyl)-amino]-heptanoic acid], 2.8 µM; under `CN(CCCCCCC(=O)O)C(=O)c1cc2cc(C(=N)N)ccc2[nH]1` [7-[(5-Carbamimidoyl-1H-indole-2-carbonyl)-methyl-amino]-heptanoic acid], 3 µM. The same measure, in the same setting: under `N=C(N)c1ccc2c(c1)CC(C(=O)NCCCCCCC(=O)O)O2` (stereo unspecified) [7-[(5-Carbamimidoyl-2,3-dihydro-benzofuran-2-carbonyl)-amino]-heptanoic acid] stands 3.4 µM; under `Cc1c(C(=O)NCCCCCCC(=O)O)[nH]c2ccc(C(=N)N)cc12` [7-[(5-Carbamimidoyl-3-methyl-1H-indole-2-carbonyl)-amino]-heptanoic acid], 4.1 µM; under `N=C(N)c1ccc2sc(C(=O)NCCCCCCC(=O)O)cc2c1` [7-[(5-Carbamimidoyl-benzo[b]thiophene-2-carbonyl)-amino]-heptanoic acid], 7.3 µM.

Take `N=C(N)c1ccc2oc(C(=O)NCCCCCCC(=O)O)cc2c1` [7-[(5-Carbamimidoyl-benzofuran-2-carbonyl)-amino]-heptanoic acid]: the IC50 in assay [1] stood at 0.27 µM. This IC50 is about 27-fold lower than that of the compound before.

Take `N=C(N)c1ccc2c(C(=O)NCCCCCCC(=O)O)[nH]nc2c1` [7-[(6-Carbamimidoyl-1H-indazole-3-carbonyl)-amino]-heptanoic acid]: the IC50 in assay [1] was 0.14 µM.

Compound `N=C(N)c1ccc2cc(C(=O)NCCCCCCC(=O)O)[nH]c2c1` [7-[(6-Carbamimidoyl-1H-indole-2-carbonyl)-amino]-heptanoic acid] registered an IC50 in assay [1] of 1.3 µM.

For `N=C(N)c1ccc2c(C(=O)NCCCCCCC(=O)O)c[nH]c2c1` [7-[(6-Carbamimidoyl-1H-indole-3-carbonyl)-amino]-heptanoic acid], the IC50 in assay [1] is 0.65 µM. In turn, `N=C(N)c1ccc2cc(C(=O)NCCCCCCC(=O)O)oc2c1` [7-[(6-Carbamimidoyl-benzofuran-2-carbonyl)-amino]-heptanoic acid] displayed a concentration for half-maximal inhibition (IC50) in assay [1] of 7.2 µM. Take `N=C(N)c1ccc2oc(C(=O)NCCCCCCCC(=O)O)cc2c1` [8-[(5-Carbamimidoyl-benzofuran-2-carbonyl)-amino]-octanoic acid]: in assay [2], the 50% inhibitory concentration (IC50) amounted to 26.7 µM. The compound `N=C(N)c1ccc2[nH]c(C(=O)NCc3ccc(CC(=O)O)cc3)cc2c1` [(4-{[(5-Carbamimidoyl-1H-indole-2-carbonyl)-amino]-methyl}-phenyl)-acetic acid] registered a 50% inhibitory concentration (IC50) in assay [1] of 47 µM.

Compound `C#C[C@H](CC(=O)O)NC(=O)CCC(=O)Nc1ccc(C(=N)N)cc1` [(S)-3-[3-(4-Carbamimidoyl-phenylcarbamoyl)-propionylamino]-pent-4-ynoic acid] came in with an IC50 in assay [2] of 0.035 µM.

`N=C(N)c1ccc2[nH]c(C(=O)NCCCC(=O)NCC(=O)O)cc2c1` [{4-[(5-Carbamimidoyl-1H-indole-2-carbonyl)-amino]-butyrylamino}-acetic acid] showed a half-inhibitory concentration (IC50) in assay [1] of 32 µM.
